Screening results from PubChem BioAssay.
Shown are actives, neighbours in structure and some others; about 3.8% of the full set was active somewhere.
T cell modulator = T cell immune modulators affecting CD8 T cell-vesicle binding. 2C CD8+ T cell-vesicle binding, flow cytometry; stronger effect = lower value. response (vesicle binding), % at 7 µM. actives 0.068% (n = 330,000);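 active means response, share of CD8 T cells binding vesicles, and their 90th percentile fluorescence all below set limits, cut at about 80% in these data, passing the limit was not always enough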;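 further: values below 100% mean blocked vesicle binding to the CD8+ T cells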
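System: murine 2C transgenic CD8+ T lymphocytes; also added: QL9-loaded Drosophila micro-vesicles; times: binding 1.5 h at 37 °C; measured by: flow cytometry, PE anti-B7-1 (FL2) versus Alexa647 anti-CD8 (FL8), PFA-fixed; control set: Peptide-free naked vesicles (low) and QL9 vesicles with 0.7% DMSO vehicle (high)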
V-ATPase pHluor = alters yeast V-ATPase proton transport | actives 0.37% (n = 350,000) | AID 504577 | response, % at 10 µM | S. cerevisiae, pHLuorin cytosolic pH fluorescence; in the data active means response mostly above about 7.3%, no sharp cut-off; inactive means mostly below about 5.4%; further: actives read high
rCAG binder = binds r(CAG) RNA repeats; r(CAG) RNA repeat, TO-PRO-1 dye displacement fluorescence; inhibition, % at 3 µM; actives 1.3% (n = 370,000);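 active means inhibition above the plate cutoff, the mean of all test compounds on that plate plus 3 SD, cut at about 35% in these data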;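 further: 0% = DMSO alone and 100% = 100 µM mitoxantrone as full dye displacement; higher means more dye released from RNA so lower well fluorescence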
MPTP inh = permeability transition pore inhibition. inhibition, % at 10 µM. isolated mouse mitochondria, Ca2+ swelling absorbance, 30 min. actives 1.4% (n = 360,000);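 active means inhibition of 50% or more, scaled per plate between neutral and stimulator controls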;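 further: 0% = DMSO wells given calcium and 100% = 1 mM EGTA wells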
Beta2AR agonist = human beta-2 adrenergic receptor agonism by FAP; P07550; Am2.2-beta2AR cells, FAP receptor internalization, flow cytometry; response, % (no concentration beside the values); actives 0.43% (n = 340,000); AID 504454;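 active means response above a set limit, near 3 SD of response in nonfluorescent compounds, cut at about 42% in these data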
Target sequence (P07550 whole entry, looked up): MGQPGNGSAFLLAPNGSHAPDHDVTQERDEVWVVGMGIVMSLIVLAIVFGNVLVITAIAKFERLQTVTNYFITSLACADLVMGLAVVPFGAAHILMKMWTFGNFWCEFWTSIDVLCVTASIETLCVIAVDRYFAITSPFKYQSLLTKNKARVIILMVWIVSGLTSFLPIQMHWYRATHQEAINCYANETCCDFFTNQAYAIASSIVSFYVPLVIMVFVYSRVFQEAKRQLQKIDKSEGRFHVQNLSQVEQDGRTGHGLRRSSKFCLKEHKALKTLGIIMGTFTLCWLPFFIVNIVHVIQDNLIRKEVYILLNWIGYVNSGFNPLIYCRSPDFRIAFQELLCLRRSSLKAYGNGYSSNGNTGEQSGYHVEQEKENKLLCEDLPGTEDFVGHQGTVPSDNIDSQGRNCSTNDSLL
Granule exo inh = lytic granule exocytosis inhibition | AID 651702 | actives 0.66% (n = 360,000) | inhibition, % at 10 µM | TALL-104 LAMP-1 surface exposure, flow cytometry; cells stimulated with thapsigargin and PMA;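 active means inhibition above about 55%, limit read from the data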
* hit, by the source's call; i = inactive; nt = no result shown.

SMILES	T cell modulator	V-ATPase pHluor	rCAG binder	MPTP inh	Beta2AR agonist	Granule exo inh
N#CC1=C(S)N(c2ccc(F)cc2)C2(CCCCC2)NC1=O	563.6	0.0	0.5	-0.8	-1.6	80.6*
O=C1c2ccccc2-c2c1cccc2C(=O)N1CCCCCC1	453.7	14.9*	-6.2	-1.0	-6.9	1.8
C#CCN1CC(N(C)CCOC(=O)c2ccc(F)cc2)CS1(=O)=O (stereo not drawn)	nt	nt	2.0	nt	nt	nt
Cc1[nH]c2ccccc2c1CCN(Cc1cccs1)C(=O)Nc1cccc2c1OCO2	nt	nt	4.7	nt	nt	nt
Cc1c(N=C2C(=O)Nc3ccccc32)c(=O)n(-c2ccccc2)n1C	i	9.3*	2.1	-0.8	4.2	1.9
CCOC(=O)C1(CCOc2ccccc2)CCN(Cc2ccc(C)o2)CC1	305.7	2.8	-8.1	3.1	-5.8	0.0
COc1ccc2c(c1)CN1C(=O)N(C3CCCC3)S(=O)(=O)CC21 (stereo not drawn)	nt	nt	3.2	nt	nt	nt
Cc1cc(=O)cc(C)n1-c1ccccc1N	428.7	2.6	-3.3	-0.4	45.2*	-5.9
O=[N+]([O-])c1ccc(N/N=C\c2cccn2-c2ccccc2)nc1	152.2	1.0	12.0	5.8	-14.7	56.9*
S=c1[nH]nc(-c2ccco2)n1/N=C/c1cccc(Cl)c1	i	5.5	10.3	3.4	0.4	-5.9
O=C(N[C@H](C(=O)N1CCC[C@H]1C(=O)NC1CCCC1)C1CCCCC1)c1ccc(Cl)c(Cl)c1	nt	nt	2.7	nt	nt	nt
O=C1C(Br)=C(c2ccccc2)C(c2ccccc2)=C1c1ccccc1	nt	-2.3	nt	-5.4	22.6	106.0*
Cc1nc2ccc(S(=O)(=O)Nc3cccc(-c4nc5cccnc5s4)c3)cc2s1	484.0	0.8	23.2	1.3	-23.6	5.0
COc1ccccc1C(=O)NC(=S)Nc1ccc(NC(=O)c2ccco2)cc1	304.6	-3.3	4.2	0.2	-15.6	68.0*
CN(C)/C=N/c1sccc1C(N)=O	i	16.4*	1.0	-0.6	2.0	-0.2
CC(=O)N1CCN(C(=O)c2cc3c(s2)CCCC3)CC1	nt	17.8*	3.1	-0.2	4.2	-1.0
COc1cccc(CNC(=O)CN2CCCc3ccccc32)c1	nt	nt	0.7	nt	nt	nt
COc1ccc(S(=O)(=O)Nc2ccc(-c3ccc(N4CCCC4)nn3)cc2)cc1C	173.9	-2.0	9.8	-1.9	15.2	-2.3
CCSc1n[nH]c2nc3c(c(=O)n12)C1(CCCCC1)Cc1ccccc1-3	100.2	-0.7	5.3	33.0	2.3	3.7
CCOc1ccc(C(=O)NCC(=O)OCc2c(C)noc2C)cc1OCC	360.0	13.1*	-5.3	7.0	24.9	3.3
COCc1cn(-c2ccc3c(c2)[C@]2(CC(=O)N(C)C2c2ccccc2)C(=O)N3CC(C)C)nn1 (stereo partly drawn)	nt	nt	-3.0	nt	nt	nt
N/C(=N\N=C/c1ccc(F)cc1)N/N=C\c1ccc(F)cc1	149.8	2.1	7.2	3.9	16.4	60.7*
COc1ccc(CN2C(=O)c3ccnn3CC2(C)c2nnnn2-c2c(C)cccc2C)cc1 (stereo not drawn)	nt	nt	3.0	nt	nt	nt
CCC(C)(C(=O)NC1CCCC1)N(Cc1cccs1)C(=O)Cc1cccs1 (stereo not drawn)	34.6*	-0.7	-6.4	0.9	-0.9	0.8
CS(=O)(=O)N(CC(=O)NCCSC1CCCCC1)c1ccc2c(c1)OCO2	473.9	23.6*	-7.6	-0.5	-7.3	12.2
SMILES	T cell modulator	V-ATPase pHluor	rCAG binder	MPTP inh	Beta2AR agonist	Granule exo inh
COc1ccc(-c2csc(NC(=O)CSc3nc(C)nc4sc(C(=O)O)c(C)c34)n2)cc1	402.1	-1.8	42.5*	6.7	13.6	6.8
COC(=O)[C@]12C[C@H](CC(=O)NCc3cccc4ccccc34)C(=O)N(Cc3ccc(Cl)cc3Cl)C1=C[C@H](C1CCCC1)O[C@@H]2C	nt	nt	7.3	nt	nt	nt
CCCCN(CCCC)CCNC(=O)CN1C(=O)COc2ccc(S(=O)(=O)N3CCC(C)CC3)cc21	80.8	4.9	-9.2	-0.3	-3.5	-1.2
COc1ccc(-n2c(SCC(=O)Nc3ccccc3-c3ccccc3)nnc2-c2ccccn2)cc1	nt	nt	3.9	nt	nt	nt
COc1cccc(OC)c1-c1nnc(-c2cn(C)c3ccccc23)o1	32.6*	5.1	1.0	-1.4	19.7	-4.0
C=CCNc1nc(S(=O)Cc2ccc(C)cc2)nc2c1CCCC2 (stereo not drawn)	199.1	-3.8	-6.0	1.0	52.5*	-0.6
CCCCn1nnnc1C(c1cc2ccccc2o1)N1CCN(c2c(C)cccc2C)CC1 (stereo not drawn)	nt	nt	3.1	3.1	nt	-3.7
O=C(NC1CCCC1)c1nc(-c2ccco2)oc1-c1ccccc1	nt	nt	35.2*	-1.7	nt	-5.5
Cc1ccc(C(=O)NC(Cc2cccc(C(F)(F)F)c2)C(=O)O)cc1 (stereo not drawn)	nt	3.6	3.6	0.3	-0.7	-3.3
O=C1Nc2ccccc2/C1=N/N=C/c1ccc(-c2ccc([N+](=O)[O-])cc2)o1	nt	-1.1	2.7	0.7	42.5*	-0.6
CCCCN1CCN(C2=NC(=O)N(c3ccc(Br)cc3)C(=O)C2)CC1	nt	nt	8.4	nt	nt	nt
CCOC(=O)C1=C[C@@H](C)N(S(=O)(=O)c2ccc(C)cc2)[C@H]1c1ccccc1	nt	nt	1.5	2.0	nt	-0.1
COc1ccc(OCC2CN(Cc3ccccc3)S(=O)(=O)CCO2)cc1 (stereo not drawn)	nt	nt	5.0	nt	nt	nt
NC1=NC(=O)/C(=C/c2ccc(Cl)cc2Cl)S1	165.4	5.7	4.9	4.8	-8.5	-4.4
O=C(c1ccccc1)c1cc(Cl)ccc1N1C(=O)C=CC1=O	nt	12.5*	4.0	-2.1	42.8*	2.9
CCCCOc1ccc(C(=O)NC2CCCCN(C(C)C)C2=O)cc1 (stereo not drawn)	nt	nt	-4.4	nt	nt	nt
COc1cc(NC(=O)c2ccccc2)c(OC)cc1NC(=O)CSc1[nH]c(=O)cc(C)c1C#N	494.0	-43.2	8.2	-0.2	36.8	-5.0
COc1ccc(C(=O)NNC(=O)CSc2nnnn2C)cc1	61.7*	1.2	0.1	-4.0	9.0	-2.4
Cc1ccc(/C=C/C(=O)Nc2ccc(S(=O)(=O)Nc3onc(C)c3C)cc2)cc1	139.4	-2.9	68.4*	1.5	4.5	-5.2
O=C(O)Cn1c(=O)c(-c2ccccc2)nc2ccccc21	277.5	-1.2	-0.8	-0.3	4.2	-4.3
Cc1ccc(C)c(OCCC(=O)OCC(=O)N2CCN(S(=O)(=O)c3ccc(Cl)cc3)CC2)c1	347.4	-1.2	0.7	-4.0	4.4	6.9
CCS(=O)(=O)Nc1cc(-c2nc3cccnc3s2)ccc1C	87.4	5.3	8.4	-0.9	0.0	4.7
CC(C)(C)C1N=C(c2ccc3ccccc3c2)OC1=O (stereo not drawn)	351.7	3.5	1.9	-1.5	-1.7	63.9*
